A selection: hits, their analogues and other compounds. The true share with any hit is near 2.8%.
UBC13 polyUb = UBC13 polyubiquitin chain formation inhibitors, primary screen, biochemical, TR-FRET, uHTS. Ubiquitin-conjugating enzyme E2 N (Homo sapiens), P61088. inhibition, % at 20 µM. 330,000 tested, 0.47% active. AID 485273, 2010; in the data active = inhibition above about 45%, passing the limit was not always enough
pCIP destab = p/CIP-EGFP fusion destabilizers, primary screen, fluorescence, F442A cells; 290,000 tested, 0.01% active; Q05BA5; AID 1984, 2009; 16 h; decrease of EGFP signal, % at 10 µM;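 active = EGFP signal decrease of at least 30% at 10 µM or well 3 SD below plate mean, unless failing retest; inactive = the rest, including hits failing retest or dose response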
AI-2 QS modul = Vibrio harveyi AI-2 quorum sensing modulators, primary screen, JMH597 strain, luminescence/OD600 ratio | AID 2094, 2009 | activity change, % at 7.5 µM | 300,000 tested, 0.4% active | Vibrio harveyi JMH597 AI-2 luminescence/OD600 ratio, 9 h; stronger effect = lower value; strain lacks LuxN and CqsS sensors; 0 = neutral-control median; in the data active = activity change below about -75%, passing the limit was not always enough;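 note: luminescence divided by OD600 gain over 9 h not by final OD600 alone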
PP1 counter = PP1-alpha phosphatase inhibitors, primary screen, counter-screen for PP5 inhibitor project, biochemical, fluorescence, OMFP substrate, single point. Serine/threonine-protein phosphatase PP1-alpha catalytic subunit (Homo sapiens), P62136. purified PP1alpha. inhibition, % at 6.7 µM. 320,000 tested, 0.9% active. AID 2235, 2010;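 active = inhibition above the mean inhibition of all tested compounds plus 3 SD, computed separately for each screening campaign, cut at about 15% in these data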
Target sequence (P62136 whole entry, looked up): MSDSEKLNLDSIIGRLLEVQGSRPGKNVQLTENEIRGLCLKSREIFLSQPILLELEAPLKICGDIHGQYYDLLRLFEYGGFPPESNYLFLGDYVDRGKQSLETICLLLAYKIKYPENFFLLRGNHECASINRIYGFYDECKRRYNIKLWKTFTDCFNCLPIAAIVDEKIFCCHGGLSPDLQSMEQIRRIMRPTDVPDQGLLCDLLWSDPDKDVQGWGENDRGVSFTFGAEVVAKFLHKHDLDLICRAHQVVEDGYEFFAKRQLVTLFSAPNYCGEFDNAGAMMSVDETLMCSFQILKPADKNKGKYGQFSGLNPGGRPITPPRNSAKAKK
T cruzi inh = inhibitors of intracellular T. cruzi growth, primary screen, luminescence, NIH3T3 host cells | T. cruzi beta-gal in NIH3T3, 90 h | inhibition, % (no concentration beside the values) | 300,000 tested, 1.4% active;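 active = mean inhibition across valid replicates above about 55%, limit read from the data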;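 note: signal also drops with host cell toxicity which is not excluded here; 0% = plate median of DMSO wells and 100% = zero luminescence signal; higher percent means less beta-gal luminescence so fewer parasites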
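Test system: β-gal T. cruzi (Tulahuen C4) inside NIH/3T3 cells / Quantity: 5,000 cells/well / Measured by: luminescence from GalScreen with 0.05% NP40, read after 60 min / Medium: DMEM plus 2% FBS / Measure: parasite load inhibition, % / Reagent: Tulahuen C4 trypomastigotes, 5000/well / Schedule: co-culture of at least 90 h after 3 h attachment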
* marks the source's active call; other numbers are inactive results; . = no result shown.

SMILES	UBC13 polyUb	pCIP destab	AI-2 QS modul	PP1 counter	T cruzi inh
CCN1CCN(c2ccc(S(=O)(=O)N3CCOCC3)cc2NC(=O)COc2ccc(F)cc2Cl)CC1	1.2	2.7	35.2	-5.8	57.0*
COc1ccccc1NS(=O)(=O)c1cccc(NC(=O)Nc2ccc(Cl)cc2)c1	-0.2	-2.2	26.2	6.4	66.7*
CCOC(=O)N1CCN(S(=O)(=O)c2ccc3[nH]cc(C(=O)O)c(=O)c3c2)CC1	2.8	-5.7	-4.5	1.5	.
O=c1oc2ccccc2c(O)c1Cc1cc(Cl)c2cccnc2c1O	-44.0	-0.8	28.8	15.8*	-10.9
Cc1ccc(Cl)cc1N1CCN(C(=O)c2ccc(CN3CCOCC3)cc2)CC1	-1.6	-7.2	-18.1	-2.7	55.9*
CCOc1ccc(S(=O)(=O)N2CCC(C(=O)NCC3CCCO3)CC2)cc1 (stereo unspecified)	1.8	-3.4	25.5	-2.4	-4.0
Clc1ccc(-c2csc(=Nc3cccnc3)n2CCCn2ccnc2)cc1Cl	4.3	5.4	8.9	8.5	57.1*
CCCc1[nH]n(-c2nc3ccccc3s2)c(=O)c1C=NCCCN(CC)CC	5.5	-3.5	-13.2	15.7*	-21.6
CC1=C(C(=O)N2CCc3ccccc32)C2(CCC(C)CC2)OC1=O (stereo unspecified)	-2.6	-3.6	14.0	0.3	59.6*
Cc1ccc(C)c(-c2nn(-c3cc(N4CCN(CCO)CC4)ccc3[N+](=O)[O-])c(=O)c3ccccc23)c1	16.7	2.7	-4.6	7.2	60.8*
CC(C)(C)OC(=O)N1CCC(CC2CC(c3ccccc3)=NO2)(C(=O)NCc2ccccc2)CC1 (stereo unspecified)	2.3	.	.	1.6	.
CCC(C)Sc1cccc(-c2nc3ccc(C)cn3c2NCc2ccccc2)c1 (stereo unspecified)	24.0	.	30.6	8.6	41.8
Cn1cc(Cl)c(/C(N)=N/OC(=O)c2ccccc2C(F)(F)F)n1	-14.1	-11.0	17.6	0.3	16.9
CN(C)CCCNC(=O)/C(=N\O)c1ccccc1	-4.9	1.7	16.3	-2.4	-17.8
CNC(=O)COC(=O)c1ccccc1C(=O)c1ccc(Cl)c([N+](=O)[O-])c1	.	-7.7	41.3	.	29.6
CCOC(=O)CSc1nc(-c2ccccn2)ncc1OC	-16.4	-0.5	23.6	5.7	-2.4
COc1ccc(Br)cc1CN(C)C(=O)c1cc(Cl)c2c(c1)OCCO2	3.8	2.4	13.1	0.0	3.9
CCC(C)N(C(=O)COc1ccc(Cl)c2cccnc12)C1CCS(=O)(=O)C1 (stereo unspecified)	55.3*	.	4.3	-2.0	-2.2
O=C(Nc1nc(-c2ccccn2)cs1)c1ccccc1-n1cnnn1	-17.0	-3.4	24.6	1.0	63.0*
CN(Cc1ccccc1Cl)C(=O)CNC(=O)C12CC3CC(CC(C3)C1)C2	6.5	.	.	.	.
NS(=O)(=O)c1ccc(Nc2c([N+](=O)[O-])cncc2[N+](=O)[O-])cc1	-19.2	-7.5	-93.4*	-2.6	35.6
Cc1ccc(NC(=O)c2c(C(F)(F)F)nn(C)c2SCc2ccc(Cl)cc2)cc1C	6.0	-9.3	11.9	4.9	64.7*
O=C(NC(=S)Nc1ccc(CN2CCCCC2)cc1)c1cccc(OCc2ccccc2)c1	20.1	-14.7	10.0	3.4	72.6*
CN1C(=O)C(CC(=O)O)S/C1=N\N=C\c1ccc(O)cc1O (stereo unspecified)	-12.4	-13.3	14.8	-4.8	-16.1
CCc1nnc(NC(=O)c2ccc(S(=O)(=O)N(C)c3ccccc3)cc2)o1	-10.6	-2.1	10.6	16.4*	-24.0
COc1ccc(CNC(=O)[C@H](C)NC(=O)C2CCN(C(=O)[C@@H](N)CCSC)CC2)cc1	2.8	12.3	4.7	-3.1	-17.1
CCOC(=O)c1c(NC(=O)CN2C(=O)NC3(CCCCC3C)C2=O)sc(C)c1CC (stereo unspecified)	-10.1	.	-5.8	1.2	66.4*
CN(C)CCNc1nc2sc3c(c2c(=O)n1CCc1ccccc1)CCCCC3	35.7	-20.6	.	1.6	58.5*
